Experimental data gathered from unrelated publications.
Protocols differ between the studies behind these lines.
Target: Tyrosine-protein kinase Fgr (FGR, Homo sapiens, UniProt P09769)

SMILES	observed	technique	concentration	remaining binding [%]
COc1cnc(Nc2cccc(S(N)(=O)=O)c2)nc1N1CCN(c2ccccc2)CC1	binding	competition with immobilised ligand	1 µM	95
COc1ncc2cc3ccccc3nc2c1C#N	cell-free assay	competition with immobilised ligand	5 µM	100
O=C(c1ccc(Nc2ncc(Cl)c(-c3ccc(Cl)s3)n2)cc1)N1CCC(N2CCCC2)CC1	cell-free assay	competition with immobilised ligand	1 µM	96
C[C@@H](c1ccc(-n2cnc3c(N)ncnc32)cc1)N1CCc2nn(C)c(Cc3ccccc3)c2C1=O	binding	competition with immobilised ligand	0.1 µM	81
C[C@H](c1cccc(C#N)c1)n1cc(Cl)cc(C(N)=O)c1=N	cell-free assay	competition with immobilised ligand	1 µM	80
CN(C)c1ncc(F)c(-c2cnn3ncccc23)n1	binding		1 µM	88
O=C(c1ccc(Nc2ncc(Cl)c(-c3cc4ccccc4s3)n2)cc1)N1CCC(N2CCCC2)CC1	cell-free assay	competition with immobilised ligand	1 µM	92
CC(=O)Nc1c(C(C)=O)c(=O)n(C)c2nc(-c3ccc(Cl)cc3Cl)c(-c3ccc(Cl)cc3)cc12	cell-free assay	competition with immobilised ligand	1 µM	100
c1cnn2ncc(-c3ccnc(N4CCC45COC5)n3)c2c1	binding		1 µM	100
O=C(NCC1CCOCC1)c1n[nH]cc1NC(=O)c1c(F)cccc1F	binding	competition with immobilised ligand	1 µM	100
N[C@@H]1CCN(c2nccc(-c3cnn4ncccc34)n2)C1	binding		1 µM	100
CNCc1ccccc1-c1csc([C@@H](C)Nc2nc(C)nc3cc(OC)c(OC)cc23)c1	cell-free assay	competition with immobilised ligand	1 µM	100
F[C@@H]1CCN(c2nccc(-c3cnn4ncccc34)n2)C1	binding		1 µM	81
Cc1nccc(COC(=O)N2C[C@@H]3[C@@H](CNC(=O)c4ccc5[nH]nnc5c4)[C@@H]3C2)n1	cell-free assay	competition with immobilised ligand	1 µM	100
O=C(NCCCN1CCOCC1)c1ccc(Nc2ncc(Cl)c(-c3ccc(Cl)s3)n2)cc1	cell-free assay	competition with immobilised ligand	1 µM	91
Cc1noc([C@H]2C[C@@H](c3ccc(C(F)(F)F)cc3)CN(C(=O)N3CCS(=O)(=O)C3)C2)n1	cell-free assay	competition with immobilised ligand	1 µM	100
COc1ccnn2ncc(-c3ccnc(N(C)C)n3)c12	binding		1 µM	76
CNC(=O)[C@@H]1CC[C@@H](n2c(-c3ccc4cnccc4c3)nc3ccc(C(=O)NCc4cccc(C(N)=O)c4)cc32)C1	binding	competition with immobilised ligand	1 µM	100
O=C(NCc1ncc(C(F)(F)F)cc1Cl)c1ccc2c(c1)C1(CCS(=O)(=O)CC1)[C@H](C1CC1)N2S(=O)(=O)c1ccc(F)cc1	cell-free assay	competition with immobilised ligand	1 µM	100
C[C@@H]1CCN(c2nccc(-c3cnn4ncccc34)n2)C1	binding		1 µM	100
